Measurements from ChEMBL document CHEMBL2176901, “Pyrrolo[3,4-h]quinolinones a new class of photochemotherapeutic agents” (Bioorg Med Chem, 2011).
pIC50: −log10 of the molar value. The source made the active and inactive calls. The rule behind the calls is not given here.

Experiments:
[1] = Phototoxicity in 2.5 J/cm'2 UV-A irradiated human NCTC-2544 cells after 72 hrs by MTT assay; type: functional, cell-based; settings: NCTC-2544, light or radiation study
How it was run: (§1)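 HL-60 and Jurkat (8×10³/well, RPMI-1640) and MCF-7, LoVo, NCTC-2544 (5×10³/well; DMEM or Ham's F12) preincubated 18 h at 37 °C, 5% CO₂. Compound in DMSO diluted in HBSS pH 7.2, 30 min at 37 °C, then UV-A at 2.5 or 3.75 J/cm². Medium replaced, 72 h incubation, MTT read-out. IC50 as mean ± SEM of three experiments.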

Jurkat [2] = test: Induction of apoptosis in 3.75 J/cm'2 UV-A irradiated human Jurkat cells assessed as viable cells at 10 uM after 24 hrs by Annexin-V-FITC and propidium iodide based flow cytometry (reference value: 91%); type: functional; settings: light or radiation study, read-out: Activity
Nucleic Acid [3] = test: Induction of photo-induced DNA damage in Escherichia coli pBR322 DNA at drug:DNA ratio of 1:3 by agarose gel electrophoresis in presence of nitrogen flux; type: nucleic-acid assay
How it was run: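 Supercoiled pBR322 (100 ng) in 10 mM phosphate buffer pH 7.2 irradiated with UV-A (3.75 J/cm²) at [DNA]/[drug] 1/3, with additives, under nitrogen or in deuterated buffer as stated. Aliquots then incubated at 37 °C with Fpg or Endo III. Run on 1% agarose in TAE, 80 V for 2 h, stained with ethidium bromide; Form I/II fractions from band densitometry.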

LoVo = test: Phototoxicity in 3.75 J/cm'2 UV-A irradiated human LoVo cells after 72 hrs by MTT assay; type: functional, cell-based; settings: light or radiation study
How it was run: (§2)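 Seeded at 5 × 10³ cells/well with 10% FBS: MCF-7 and NCTC-2544 in DMEM, LoVo in Ham's F12. Pre-incubated 18 h at 37 °C, 5% CO2. Compound (DMSO stock diluted in HBSS pH 7.2) was applied for 30 min at 37 °C, then UV-A irradiation (mainly 365 nm, 4.0 mW/cm²). Medium was restored for 72 h before MTT. IC50 is the mean ± SEM of three experiences.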

Jurkat [4] = test: Cell cycle arrest in UV-A irradiated human Jurkat cells assessed as accumulation at G2/M phase at 5 uM after 24 hrs by propidium iodide based flow cytometry (reference value: 10.3 %); type: functional
How it was run: (§3)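 Exponentially growing Jurkat cells (5×10^5) irradiated with UV-A (365 nm lamp, 2.5 J/cm²) in presence of compound. After 24 h: fixed in ice-cold 70% ethanol, lysed with RNAse A, stained with PI (10 µg/ml), analysed by flow cytometry. Phases calculated on living cells; subG1 is hypodiploid DNA peak.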

MCF7 [5] = test: Phototoxicity in 3.75 J/cm'2 UV-A irradiated human MCF7 cells after 72 hrs by MTT assay; type: functional, cell-based; settings: MCF7, light or radiation study; how it was run: as §2
[6] = Photodegradation of the compound in DMSO assessed as formation of photoproducts at 20 uM at 1.3 to 14.1 J/cm'2 UV-A irradiation; type: physicochemical
How it was run: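 Compound solutions at 20 μM in DMSO exposed to increasing UV-A doses (HPW 125 lamps, mainly 365 nm, 4.0 mW cm⁻²). Absorption spectra recorded after each dose; isosbestic points noted.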

Nucleic Acid [7] = test: Binding affinity to salmon testes DNA at drug/DNA ratio of 0.03 by linear dichroism analysis; type: nucleic-acid assay; settings: Salmonidae
How it was run: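 Flow linear dichroism in 10 mM phosphate buffer pH 7.2. Samples oriented in a rotating cylindrical cuvette (0.14 cm path, 800 rpm) at several drug/DNA ratios.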

Jurkat [8] = test: Cell cycle arrest in UV-A irradiated human Jurkat cells assessed as accumulation at Sub G1 phase at 5 uM after 24 hrs by propidium iodide based flow cytometry (reference value: 0.1 %); type: functional; how it was run: as §3
Jurkat [9] = test: Induction of apoptosis in UV-A irradiated human Jurkat cells assessed as loss of mitochondrial membrane potential after 6 hrs by cytofluorimetric analysis; type: functional, cell-based
How it was run: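 Jurkat cells 6, 12 and 24 h after UV-A (2.5 J/cm²) with compound, resuspended in HBSS with JC-1 (1 μg/ml). Green (FL1) and orange (FL2) fluorescence collected by flow cytometry, ≥10000 events; cells with monomeric JC-1 counted as collapsed potential. Mean ± SEM of three experiments.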

Jurkat [10] = test: Phototoxicity in 3.75 J/cm'2 UV-A irradiated human Jurkat cells after 72 hrs by MTT assay; type: functional, cell-based; settings: light or radiation study
How it was run: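 Jurkat cells (8 × 10³/well) in RPMI-1640 with 10% FBS, held 18 h at 37 °C, 5% CO2. Compound stock in DMSO was diluted in HBSS pH 7.2 and added for 30 min at 37 °C. Cells were UV-A irradiated (lamp mainly 365 nm, 4.0 mW/cm²), then returned to medium for 72 h. MTT readout. IC50 is the mean ± SEM of three experiences.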

MCF7 [11] = test: Phototoxicity in 2.5 J/cm'2 UV-A irradiated human MCF7 cells assessed as cell viability after 72 hrs by MTT assay in presence of radical scavenger DMTU; type: functional, cell-based
How it was run: (§4)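 MCF-7 cells given compound plus scavenger in HBSS, 30 min at 37 °C, then UV-A (2.5 J/cm², 365 nm lamp). Medium replaced; viability by MTT after 72 h. Means ± SEM of at least three independent experiments.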

Nucleic Acid [12] = test: Induction of photo-induced Escherichia coli pBR322 DNA damage at drug:DNA ratio of 3:1 by agarose gel electrophoresis in presence of endonuclease III
[13] = Phototoxicity in 3.75 J/cm'2 UV-A irradiated human NCTC-2544 cells after 72 hrs by MTT assay; type: functional, cell-based; settings: NCTC-2544, light or radiation study; how it was run: as §2
Jurkat [14] = test: Cell cycle arrest in UV-A irradiated human Jurkat cells assessed as accumulation at G2/M phase at 10 uM after 24 hrs by propidium iodide based flow cytometry (reference value: 10.3 %); type: functional; how it was run: as §3
MCF7 [15] = test: Phototoxicity in 2.5 J/cm'2 UV-A irradiated human MCF7 cells assessed as cell viability after 72 hrs by MTT assay in presence of radical scavenger GSH; type: functional, cell-based; how it was run: as §4
MCF7 [16] = test: Phototoxicity in 2.5 J/cm'2 UV-A irradiated human MCF7 cells after 72 hrs by MTT assay; type: functional, cell-based; settings: MCF7, light or radiation study; how it was run: as §1
Jurkat [17] = test: Induction of apoptosis in 3.75 J/cm'2 UV-A irradiated human Jurkat cells assessed as necrotic cells at 5 uM after 24 hrs by Annexin-V-FITC and propidium iodide based flow cytometry (reference value: 4.2 %); type: functional
Nucleic Acid [18] = test: Binding affinity to salmon testes DNA at 10 uM by fluorescence titration; type: nucleic-acid assay; settings: Salmonidae
How it was run: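 Fluorimetric titration of compound (10 μM) with increasing stDNA (0 to 100 μM) in 10 mM phosphate buffer pH 7.2; quenching of compound fluorescence monitored.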

[19] = Drug uptake in cytoplasm of human NCTC-2544 cells at 10 uM after 2 hrs by fluorescence microphotography; type: ADME, cell-based; settings: nctc-2544, 2 h
How it was run: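 NCTC-2544 cells attached in Petri dishes, given compound at 10 μM for 2 h, washed with HBSS. Then 30 min with Rhodamine 123 (mitochondria), LysoTracker RED, CellMask Orange (plasma membrane) or ER-Tracker. Blue compound fluorescence overlaid on probe images by video-confocal microscopy.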

Stability [6]: Unstable | Activity (Nucleic Acid [7]): inactive | Activity (Nucleic Acid [18]): inactive | Drug uptake [19]: Active
SMILES: CCOC(=O)c1c2c(c(C)n1C)-c1c(cc(S(=O)(=O)c3ccccc3)c(=O)n1C)CC2
pIC50 [1]: 5.62 | viability at 10 µM (Jurkat [2]): 45.2% | Activity (Nucleic Acid [3]): inactive | pIC50 (LoVo): 6.40 | Activity (Jurkat [4]): 4.2% | pIC50 (MCF7 [5]): 5.89 | Activity (Jurkat [8]): 10.5% | Activity (Jurkat [9]): Active | pIC50 (Jurkat [10]): 6.10 | Activity (MCF7 [11]): inactive | Activity (Nucleic Acid [12]): Active | pIC50 [13]: 5.89 | Activity (Jurkat [14]): 5.3% | Activity (MCF7 [15]): inactive | pIC50 (MCF7 [16]): 5.77 | Activity (Jurkat [17]): 4.5%
